Measured values taken from article PMC5522708 (Archives of biochemistry and biophysics, 2016).
Values belong to the compound of their own block, whether it stands above or below them.

Tests used:
renalase = test: HPLC substrate analysis of reduced NR and NMN isomers with renalase; format: biochemical; conditions: ~12.5 µM renalase, 10 min, HPLC of borohydride-reduced mixtures, pH 7.5
How it was run: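 Each mixture was split: one half received renalase, the other served as the no-enzyme and stability control. After 10 min, enzyme was removed by 10 kDa ultrafiltration. Filtrates ran on isocratic C18 HPLC (same buffer) with detection at 260/370 nm, corrected for dilution.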

human renalase = human renalase (Homo sapiens, UniProt Q5VYX0); format: biochemical, H. sapiens; conditions: for inhibition of 6DHNAD oxidation (reductive half reaction): 173 µM 6DHNAD, anaerobic
[1] = molecular target: HsRen (renalase from H. sapiens) (Homo sapiens, UniProt Q5VYX0); test: Reductive half-reaction of HsRen; format: biochemical; conditions: anaerobic, 25 °C; for increase in kred/Kd on addition of ADP: ADP 4–5 mM
How it was run: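 Anaerobic stopped-flow was run at 25 °C in 20 mM HEPES, pH 7.5, with glucose/glucose oxidase O2 scavenging. HsRen was 6–11 µM post-mix, and flavin reduction was read at 458 nm. DHNR runs included 2 mM octyl-β-glucoside.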

HsRen (human renalase) = conditions: cited from earlier work; for binding constants of the products: earlier work, no reference given
[2] = test system: E.coli malate dehydrogenase; conditions: competitive; cited from earlier work
[3] = molecular target: specific enzymes that have β-NADH as substrate; conditions: competitive; cited from earlier work

human renalase, sequence (Q5VYX0 18-342): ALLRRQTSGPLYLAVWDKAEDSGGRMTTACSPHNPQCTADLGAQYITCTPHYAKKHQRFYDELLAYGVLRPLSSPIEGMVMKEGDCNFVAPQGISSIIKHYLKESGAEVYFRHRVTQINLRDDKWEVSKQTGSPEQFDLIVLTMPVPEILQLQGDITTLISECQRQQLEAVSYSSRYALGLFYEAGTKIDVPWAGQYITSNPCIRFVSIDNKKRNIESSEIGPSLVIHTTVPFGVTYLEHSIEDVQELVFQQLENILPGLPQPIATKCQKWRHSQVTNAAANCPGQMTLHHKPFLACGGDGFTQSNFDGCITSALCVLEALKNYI
HsRen (renalase from H. sapiens), sequence (Q5VYX0 18-342): as above

consumed by renalase (substrate) (renalase): consumed
Structure (SMILES): NC(=O)C1=CC=CN([C@@H]2O[C@H](COP(=O)(O)O)[C@@H](O)[C@H]2O)C1 [2DHNMN, 2-dihydronicotinamide mononucleotide]

difference in the Kd for 4DHNMN compared to 4DHNR (human renalase; HsRen): six-fold
inhibition of 6DHNAD oxidation (reductive half reaction) (human renalase; HsRen): inhibitory
Structure (SMILES): NC(=O)C1=CN([C@@H]2O[C@H](COP(=O)(O)O)[C@@H](O)[C@H]2O)C=CC1 [4DHNMN, 4-dihydronicotinamide mononucleotide]

Structure (SMILES): Nc1ncnc2c1ncn2[C@@H]1O[C@H](COP(=O)(O)O)[C@@H](O)[C@H]1O [AMP, adenosine monophosphate]
inhibition of 6DHNAD oxidation (reductive half reaction) (human renalase; HsRen): did not show measureable inhibition

consumed by renalase (substrate) (renalase): consumed
effect of AMP counterpart ligand on kred/Kd ([1]; pH 7.5): no measurable difference
Structure (SMILES): NC(=O)C1=CN(C2OC(COP(=O)(O)O)C(O)C2O)CC=C1 (centres unmarked) [6DHNMN, 6-dihyronicotinamide mononucleotide]

Structure (SMILES): Nc1ncnc2c1ncn2[C@@H]1O[C@H](COP(=O)(O)OP(=O)(O)O)[C@@H](O)[C@H]1O [ADP, adenosine diphosphate]
Kd (human renalase): 15 mM

Structure (SMILES): NC(=O)c1ccc[n+]([C@@H]2O[C@H](COP(=O)([O-])OP(=O)(O)OC[C@H]3O[C@@H](n4cnc5c(N)ncnc54)[C@H](O)[C@@H]3O)[C@@H](O)[C@H]2O)c1 [β-NAD^+, oxidized nicotinamide adenine dinucleotide]
binding constants of the products (HsRen (human renalase)): low millimolar

Structure (SMILES): CNC(=O)c1cccnc1 [methyl nicotinamide]
inhibition of 6DHNAD oxidation (reductive half reaction) (human renalase; HsRen): did not show measureable inhibition

Structure (SMILES): NC(=O)C1=CN([C@@H]2O[C@H](COP(=O)(O)OP(=O)(O)OC[C@H]3O[C@@H](n4cnc5c(N)ncnc54)[C@H](O)[C@@H]3O)[C@@H](O)[C@H]2O)CC=C1 [6DHNAD, 6-dihydronicotinamide adenine dinucleotide]
Kd (HsRen (human renalase); read-out: measured dissociation constant for the substrate): 0.173 mM
Ki [2]: 34 nM
Ki values [3]: sub-micromolar range

Structure (SMILES): NC(=O)c1ccc[n+]([C@@H]2O[C@H](COP(=O)([O-])OP(=O)(O)OC[C@H]3O[C@@H](n4cnc5c(N)ncnc54)[C@H](OP(=O)(O)O)[C@@H]3O)[C@@H](O)[C@H]2O)c1 [β-NADP^+, oxidized nicotinamide adenine dinucleotide phosphate]
binding constants of the products (HsRen (human renalase)): low millimolar

Structure (SMILES): NC(=O)c1ccc[n+]([C@@H]2O[C@H](COP(=O)([O-])O)[C@@H](O)[C@H]2O)c1 [NMN^+, nicotinamide mononucleotide]
inhibition of 6DHNAD oxidation (reductive half reaction) (human renalase; HsRen): did not yield any substrate inhibition

Structure (SMILES): NC(=O)c1cccnc1 [nicotinamide]
IC50 (human renalase): > 68 mM
inhibition of 6DHNAD oxidation (reductive half reaction) (human renalase; HsRen): did not show measureable inhibition

IC50 (human renalase): > 7.3 mM
inhibition of 6DHNAD oxidation (reductive half reaction) (human renalase; HsRen): did not yield any substrate inhibition
Structure (SMILES): NC(=O)c1ccc[n+]([C@@H]2O[C@H](CO)[C@@H](O)[C@H]2O)c1 [NR^+, nicotinamide riboside]

Structure (SMILES): NC(=O)C1=CC=CN([C@@H]2O[C@H](CO)[C@@H](O)[C@H]2O)C1 [2DHNR]
consumed by renalase (substrate) (renalase): consumed

inhibition of 6DHNAD oxidation (reductive half reaction) (human renalase; HsRen): inhibitory
Structure (SMILES): NC(=O)C1=CN([C@@H]2O[C@H](CO)[C@@H](O)[C@H]2O)C=CC1 [4DHNR, 4-dihydronicotinamide riboside]

consumed by renalase (substrate) (renalase): consumed
increase in kred/Kd on addition of ADP ([1]; pH 7.5): 7 fold
increase in kred/Kd on addition of ADP ([1]; pH 7.5, listed as 6-dihydronicotinamide riboside): seven
Structure (SMILES): NC(=O)C1=CN([C@@H]2O[C@H](CO)[C@@H](O)[C@H]2O)CC=C1 [6DHNR, 6-dihydornicotinamide riboside]
